Measured values gathered from unrelated publications.
Protocols differ between the studies behind these lines.
Read-out: cell growth or viability

Compound	cell line	assay	setting	measurement	value
CCC/C=C/C=C/C(=O)O[C@H]1/C(=C/C(=O)OC)C[C@H]2C[C@H]([C@@H](C)O)OC(=O)C[C@H](O)C[C@@H]3C[C@H](OC(C)=O)C(C)(C)[C@](O)(C[C@@H]4C/C(=C/C(=O)OC)C[C@H](/C=C/C(C)(C)[C@]1(O)O2)O4)O3	BGM	MTS	5 days	CC50	~100 µM
CC(C)[C@H](N)C(=O)N1CCC[C@H]1B(O)O	HEK-293T	ATP luminescence	60 µM, 5 days	viability	97%
CC(C)(CO)C(=O)SCCOP(=O)(NCc1ccccc1)OC[C@H]1O[C@@H](n2cnc3c(=O)[nH]c(N)nc32)[C@](C)(O)[C@@H]1O (mixture of isomers)	Huh-7		replicon	CC50	> 10 µM
O=c1c(O[C@@H]2O[C@H](CO)[C@@H](O)[C@H](O)[C@H]2O)c(-c2ccc(O)cc2)oc2cc(O)cc(O)c12	HepG2	WST-1		IC50	37.8 µM
CC(C)(C)C(O)C(Oc1ccc(-c2ccccc2)cc1)n1cncn1 (centres unmarked)	Huh-7	MTT	24 h	CC50	> 400 µM
CCCCCCCCCCOc1cc2c(O)c(C(=O)OCC)cnc2cc1OCC	Huh-7		72 h	IC50	> 100 µM
CCOC(=O)CCc1ccccc1OP(=O)(OC[C@H]1O[C@@H](n2cnc3c(N)nc(N)nc32)[C@](C)(O)[C@@H]1O)Oc1ccccc1CCC(=O)OCC	Huh-7		replicon	CC50	> 10 µM
COC(=O)[C@@H]1[C@@H](c2ccccc2)[C@]2(c3ccc(OC)cc3)Oc3cc(OC)cc(OC)c3[C@@]23N=C(C)N[C@@]13O	HepG2	MTT	24 h	CC50	0.0658 µM
